Screens deposited in PubChem by Johns Hopkins Ion Channel Center.
An excerpt weighted towards active compounds, which were near 3.8% of everything screened.
KCNQ1 pot = potentiators or activators of human KCNQ1 potassium channel. B-score at 10 µM. hit rate 0.35% among 310,000. CHO-K1 KCNQ1, thallium flux FluxOR fluorescence; hits give high values;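 active means fluorescence ratio B-score, a plate-corrected score, at least three library SD, with initial intensity B-score within 5 SD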
Target sequence (P51787 whole entry, looked up): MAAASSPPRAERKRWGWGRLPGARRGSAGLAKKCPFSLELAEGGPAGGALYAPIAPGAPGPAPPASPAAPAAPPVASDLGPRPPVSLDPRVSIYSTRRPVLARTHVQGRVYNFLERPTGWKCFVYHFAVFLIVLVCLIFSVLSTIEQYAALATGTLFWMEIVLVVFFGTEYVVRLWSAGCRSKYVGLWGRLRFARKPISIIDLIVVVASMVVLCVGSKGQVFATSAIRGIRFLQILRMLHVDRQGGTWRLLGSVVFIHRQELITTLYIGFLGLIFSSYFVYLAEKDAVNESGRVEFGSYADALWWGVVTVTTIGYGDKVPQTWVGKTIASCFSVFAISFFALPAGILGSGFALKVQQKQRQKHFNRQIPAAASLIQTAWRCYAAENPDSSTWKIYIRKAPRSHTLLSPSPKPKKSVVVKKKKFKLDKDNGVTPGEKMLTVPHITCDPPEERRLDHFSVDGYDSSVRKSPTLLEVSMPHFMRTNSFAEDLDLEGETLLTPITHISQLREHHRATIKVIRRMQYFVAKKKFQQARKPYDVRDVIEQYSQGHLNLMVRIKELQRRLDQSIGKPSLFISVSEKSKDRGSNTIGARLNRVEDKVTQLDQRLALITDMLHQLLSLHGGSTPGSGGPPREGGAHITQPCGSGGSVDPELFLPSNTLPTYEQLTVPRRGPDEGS
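Doses: Single concentration per compound, DMSO matched to controls | Test system: KCNQ1-transfected CHO-K1 cells | Timing: 90 min dye loading and 20 min compound exposure, both at room temperature | Measured by: Kinetic FluxOR thallium fluorescence, 10-s 1-Hz baseline, 110-s post-stimulus read | Medium: Assay buffer with matched DMSO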
KCNK9 inh = inhibitors of human KCNK9 two-pore domain potassium channel | Q9NPC2 | HEK293 KCNK9, FluxOR thallium flux fluorescence; hits give low values | B-score at 10 µM | hit rate 1.2% among 310,000 | AID 488922;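 active means ratio B-score over 3 SD below the library mean, with starting fluorescence within 5 SD of its mean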;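 further: negative B-score means less thallium flux so channel inhibition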
KCNQ1 block = inhibitors of human KCNQ1 potassium channel | CHO-K1 KCNQ1, FluxOR thallium flux fluorescence; hits give high values | B-score at 10 µM | hit rate 1.3% among 310,000 | AID 2642;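 active means compounds whose thallium flux B-score, printed positive for inhibition, exceeds three library SD while starting fluorescence stays within three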;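 further: channel opened by potassium depolarization with thallium stimulus after 20 min compound exposure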
KCNK3 block = human KCNK3 channel inhibition, primary screen; CHO-KCNK3 thallium flux, FluxOR fluorescence; hits give low values; hit rate 0.84% among 340,000; B-score at 10 µM; O14649; AID 602410;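 active means B-score under library mean minus 4 SD, starting fluorescence ratio at most library mean plus 5 SD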;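 further: more negative B-score means stronger inhibition of thallium flux through KCNK3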
hERG protect = shields human hERG channel from block by proarrhythmic agents; activation (rescue from dofetilide block), less the hit threshold, % at 10 µM; CHO-hERG, FluxOR thallium flux, dofetilide IC70 present; hit rate 0.51% among 310,000;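 active means activation above the mean of controls blocked by dofetilide plus 5 SD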;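 further: thallium influx through hERG after potassium depolarization seen as dye fluorescence rise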
Kir21 block = inhibitors of mouse Kir2.1 inward-rectifier potassium channel; P35561; HEK293-Kir2.1, FluxOR thallium flux fluorescence; hits give low values; B-score at 10 µM; hit rate 0.85% among 310,000; AID 1672;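 active means fluorescence ratio B-score at or below minus 3 SD of library scores, with starting-brightness B-score within 2 SD, cut at about -4.2 in these data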;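 further: channel flux triggered by added potassium and thallium sulfate stimulus; B-score of peak minus minimum fluorescence over baseline after thallium stimulus; more negative B-score means stronger Kir2.1 block with less thallium influx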
KCNK9 inh conf = confirmation of human KCNK9 potassium channel inhibitors | inhibition, % at 10 µM | hit rate 43% among 4,900 | shares compounds with KCNK9 inh | AID 492992 | HEK293 KCNK9 cells, FluxOR thallium flux fluorescence;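 active means thallium signal inhibited by more than 5 SD of the compound-free buffer control wells, on both duplicate plates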;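 further: 0% = assay buffer control wells without compound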
Kir2-1 spec = selectivity of KCNK9 modulators against mouse Kir2.1. shares compounds with KCNK9 inh. Kir2.1 cells, FluxOR thallium flux fluorescence. inhibition, % at 10 µM. hit rate 4% among 4,900;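 active means thallium signal drop more than 5 SD beyond the mean of the no-compound control wells, seen in both duplicate plates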;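 further: signal is fluorescence rise after thallium addition divided by baseline fluorescence; plate controls were assay buffer only for no effect and full block by chlorpromazine control for full effect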
HEK293 Tl ctr = second check of KCNK9 modulator effects in non-induced HEK293 cells | shares compounds with KCNK9 inh | FluxOR thallium flux | inhibition, % at 10 µM | hit rate 40% among 4,900;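 active means thallium signal drop beyond 5 SD of the untreated control mean, on both duplicate plates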;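 further: plate controls were buffer only IC0 wells for no effect and SID17386958 at its maximal inhibitory level for full effect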
* hit, by the source's call; i = inactive; / = not tested or not shown.

SMILES	KCNQ1 pot	KCNK9 inh	KCNQ1 block	KCNK3 block	hERG protect	Kir21 block	KCNK9 inh conf	Kir2-1 spec	HEK293 Tl ctr
Cc1cc(C)n(-c2nc3ccccc3n3cnnc23)n1	i	i	i	i	0	0	/	/	/
COc1ccccc1OCCOc1ccc(/C=C2/C(=N)N3OC(C)=CC3=NC2=O)cc1OC	i	i	i	i	-7	-0.03	/	/	/
COc1cccc(CN(C)C(c2ccccc2)c2ccccc2)c1OC	i	-8.2*	i	i	-11	0.41	i	i	i
c1ccc(Cn2nnc(CNc3ccccc3)c2-c2c(CNc3ccccc3)nnn2Cc2ccccc2)cc1	i	-17*	i	i	-7	0.98	64%*	i	36%*
COc1ccc(OC)c(-c2csc(N(Cc3ccco3)C(=O)c3cccs3)n2)c1	i	-12*	7*	i	-14	2.3	49%*	i	43%*
CCOC(=O)C1=CN(CC)S(=O)(=O)NC1c1ccc(C(F)(F)F)cc1 (centres undefined)	/	/	/	i	/	/	/	/	/
CN(C)c1oc(/C=C/c2cccs2)nc1S(=O)(=O)c1ccccc1	i	-8.1*	i	i	-5	-0.21	42%*	i	i
O=c1c2ccccc2ncn1CCCSc1ccccc1	i	i	i	i	-10	1.8	i	i	30%*
Cc1cccc(NC(=O)CSCC(=O)N(C)Cc2c(F)cccc2Cl)c1	i	i	i	i	-12	-2.4	i	i	i
Cc1ccccc1OCC(=O)NC(=S)Nc1ccc2c3c(cccc13)CC2	i	i	i	i	-6	-1.9	/	/	/
O=C(Nc1ccc(N2CCCC2)c(Cl)c1)c1ccco1	i	i	i	i	-6	1.1	/	/	/
CCOC(=O)N/N=C\c1ccc(-c2cc(Cl)ccc2Cl)o1	i	-8.6*	i	i	-1	0.03	45%*	i	i
O=C(c1ccc2c(c1)OCO2)C1CCCN(Cc2c(F)ccc(F)c2F)C1 (centres undefined)	i	i	i	i	-6	-1.1	i	i	i
CSc1nc2ccccc2cc1/C=C(\C#N)c1ccccc1	i	-13*	i	i	-5	0.69	54%*	i	42%*
CC/C(=N\N=C1\SC(C)C(=O)N1Cc1ccco1)c1ccccc1 (centres undefined)	i	i	i	i	-12	0.36	i	i	26%*
CSCCC(NS(=O)(=O)c1ccc(Cl)cc1)C(=O)OCc1c(Cl)cccc1Cl (centres undefined)	i	-9.2*	i	i	-14	-0.52	36%*	i	36%*
Cc1cc(C(=O)COC(=O)c2ccc(Br)o2)c(C)n1Cc1ccco1	i	i	i	/	-8	0.54	i	i	i
COc1cc(-c2nc(-c3ccc4c(c3)-c3ccccc3S4(=O)=O)c(-c3ccccc3)[nH]2)cc(OC)c1O	i	-16*	6*	-10*	-9	-0.05	69%*	i	28%*
CC1c2c([nH]c3ccccc23)CCC1C(=O)O (centres undefined)	i	i	i	i	-3	0.1	/	/	/
CC(=O)Nc1ccc(NC(=O)C(C)Sc2n[nH]c(-c3ccc(C)cc3)n2)cc1 (centres undefined)	i	i	i	i	-19	-1.4	/	/	/
COc1ccc(Cl)cc1NC(=O)C(C)OC(=O)C1=NNC(=O)CC1 (centres undefined)	/	/	/	i	/	/	/	/	/
Oc1ccc(CN2CCCCC2)c2cccnc12	i	i	i	i	2	-1.4	/	/	/
Nc1c(-c2ccccc2)c(CSc2nc3ccccc3[nH]2)nn1-c1ccc(Cl)cc1	i	-9.3*	i	i	-8	-1.2	60%*	i	28%*
Cc1ccc(C)c(NS(=O)(=O)c2cc(C(=O)N3CCc4ccccc4C3)ccc2Cl)c1	i	-17*	i	i	4	-0.53	57%*	i	36%*
CCCCn1c(-c2csc(CC)c2)n[nH]c1=S	i	i	i	i	-8	-1.1	/	/	/
SMILES	KCNQ1 pot	KCNK9 inh	KCNQ1 block	KCNK3 block	hERG protect	Kir21 block	KCNK9 inh conf	Kir2-1 spec	HEK293 Tl ctr
Cc1c(CCOC(=O)C23CC4(C)CC(C)(CC(C)(C4)C2)C3)sc[n+]1CC(=O)c1ccccc1	i	i	i	i	-7	-0.59	/	/	/
Cc1cccc(N2CCN(C(=O)c3ccc4nc(-c5ccco5)c(-c5ccco5)nc4c3)CC2C)c1 (centres undefined)	i	-8.8*	i	i	-20	0.21	45%*	i	i
COCCn1nnnc1C(c1cccs1)N1CCN(c2cccc(C(F)(F)F)c2)CC1 (centres undefined)	i	-14*	i	i	-6	0.33	59%*	i	40%*
O=C(N/N=C/c1cccs1)c1cccc(NC(=O)c2ccccc2Cl)c1	i	-9.4*	i	i	-19	0.35	i	i	i
CCc1ccc2c(c1)C1(SC(NC(C)=O)=NN1C(C)=O)C(=O)N2CC (centres undefined)	i	i	i	i	-9	1.2	/	/	/
O=C(NCCCN1CCOCC1)c1sc2cc([N+](=O)[O-])ccc2c1Cl	i	i	i	i	4	-1.9	i	i	i
COc1ccc2oc(=O)c(-c3csc(Nc4cccc(O)c4)n3)cc2c1	i	-15*	11*	i	-17	1.4	66%*	i	28%*
COc1ccccc1NC(=O)c1cnc(SCC(=O)NCC2CCCO2)n(C)c1=O (centres undefined)	i	i	i	i	-10	-0.26	/	/	/
O=C(CCc1ccccc1)N/N=C\C1CC=CCC1 (centres undefined)	i	i	i	i	-10	0.35	/	/	/
COc1ccc(S(=O)(=O)N2CCN(C/C=C/c3ccccc3)CC2)cc1F	i	i	i	i	-14	0.75	i	i	i
NC(=O)CC(NC(=O)c1ccc(Br)cc1)c1ccc(NC2CCCCCCC2)c([N+](=O)[O-])c1 (centres undefined)	i	-11*	i	i	-1	0.29	i	i	33%*
CCC(CC)NC(=O)CSc1ccc(S(=O)(=O)N2CCCCC2)cn1	/	/	/	i	/	/	/	/	/
Cc1ccc(SCCNC(=O)/C=C/c2cccc([N+](=O)[O-])c2)cc1	i	i	i	i	-5	0.22	i	i	i
COc1ccc(NC2CCCN(C(=O)c3cccs3)C2)cc1 (centres undefined)	i	i	i	i	-2	-1.1	i	i	i
C=CCOc1c(CNc2ccc(S(N)(=O)=O)cc2)cccc1OC	i	i	i	i	-6	2	/	/	/
